In the library only some 2.2% were active in any assay of this set; here they are far more common.
Runt-SMMHC FRET: Runt domain-CBFb-SMMHC interaction inhibition | Q01196+Q13951 | Cerulean-Runt/Venus-CBFb-SMMHC FRET ratio 530/480, 1 h | inhibition, % at 20 µM | 220,000 compounds, 0.74% hits;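 active means mean inhibition across duplicate retests at 20 µM reaching about 50%, limit read from the data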;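 further: inhibitors lower the FRET ratio by blocking Runt binding to CBFb-SMMHC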
Hck Nef HTS: human Hck-Nef kinase inhibition; inhibition, % at 20 µM; AID 463187; 220,000 compounds, 0.68% hits; Recombinant Hck-YEEI plus Nef, Z-Lyte FRET kinase assay;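 active means Hck-Nef kinase inhibition above about 50%, limit read from the data; inactive means inhibition below that limit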
Runt-CBFb FRET: Runt domain-CBFb interaction inhibition; Cerulean-Runt/Venus-CBFb FRET ratio 530/480, 1 h; Q01196+Q13951; AID 1496; 220,000 compounds, 0.46% hits; inhibition, % at 20 µM;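 active means inhibition over about 50% at 20 µM in the single-dose screen, limit read from the data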
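Measured by: fluorescence energy transfer, 422 nm excitation, 530/480 nm emission; test system: Cerulean-tagged RUNX1 Runt domain (FRET donor) fusion protein; buffer or medium: Tris pH 7.5 buffer with BSA; compound: one dose, 20 µM compound, 1% DMSO; times: two 1 h room-temperature incubations shielded from light; benchmarks: unlabeled CBFb 5 µM, positive control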
eIF4E-4G inh: inhibitors of eIF4E and eIF4G interaction in translation initiation; TR-FRET eIF4E-eIF4GI(517-606) binding, 2 h; inhibition, % at 21.7 µM; 220,000 compounds, 0.37% hits;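 active means inhibition above about 30%, limit read from the data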
Target sequence (P63073 whole entry, looked up): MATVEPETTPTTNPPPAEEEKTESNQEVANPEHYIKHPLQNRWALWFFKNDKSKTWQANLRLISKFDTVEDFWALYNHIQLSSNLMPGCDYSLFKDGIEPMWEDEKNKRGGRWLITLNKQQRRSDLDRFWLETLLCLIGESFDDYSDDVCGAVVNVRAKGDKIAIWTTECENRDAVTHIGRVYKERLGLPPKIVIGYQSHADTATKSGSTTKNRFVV
Target sequence (Q04637 whole entry, looked up): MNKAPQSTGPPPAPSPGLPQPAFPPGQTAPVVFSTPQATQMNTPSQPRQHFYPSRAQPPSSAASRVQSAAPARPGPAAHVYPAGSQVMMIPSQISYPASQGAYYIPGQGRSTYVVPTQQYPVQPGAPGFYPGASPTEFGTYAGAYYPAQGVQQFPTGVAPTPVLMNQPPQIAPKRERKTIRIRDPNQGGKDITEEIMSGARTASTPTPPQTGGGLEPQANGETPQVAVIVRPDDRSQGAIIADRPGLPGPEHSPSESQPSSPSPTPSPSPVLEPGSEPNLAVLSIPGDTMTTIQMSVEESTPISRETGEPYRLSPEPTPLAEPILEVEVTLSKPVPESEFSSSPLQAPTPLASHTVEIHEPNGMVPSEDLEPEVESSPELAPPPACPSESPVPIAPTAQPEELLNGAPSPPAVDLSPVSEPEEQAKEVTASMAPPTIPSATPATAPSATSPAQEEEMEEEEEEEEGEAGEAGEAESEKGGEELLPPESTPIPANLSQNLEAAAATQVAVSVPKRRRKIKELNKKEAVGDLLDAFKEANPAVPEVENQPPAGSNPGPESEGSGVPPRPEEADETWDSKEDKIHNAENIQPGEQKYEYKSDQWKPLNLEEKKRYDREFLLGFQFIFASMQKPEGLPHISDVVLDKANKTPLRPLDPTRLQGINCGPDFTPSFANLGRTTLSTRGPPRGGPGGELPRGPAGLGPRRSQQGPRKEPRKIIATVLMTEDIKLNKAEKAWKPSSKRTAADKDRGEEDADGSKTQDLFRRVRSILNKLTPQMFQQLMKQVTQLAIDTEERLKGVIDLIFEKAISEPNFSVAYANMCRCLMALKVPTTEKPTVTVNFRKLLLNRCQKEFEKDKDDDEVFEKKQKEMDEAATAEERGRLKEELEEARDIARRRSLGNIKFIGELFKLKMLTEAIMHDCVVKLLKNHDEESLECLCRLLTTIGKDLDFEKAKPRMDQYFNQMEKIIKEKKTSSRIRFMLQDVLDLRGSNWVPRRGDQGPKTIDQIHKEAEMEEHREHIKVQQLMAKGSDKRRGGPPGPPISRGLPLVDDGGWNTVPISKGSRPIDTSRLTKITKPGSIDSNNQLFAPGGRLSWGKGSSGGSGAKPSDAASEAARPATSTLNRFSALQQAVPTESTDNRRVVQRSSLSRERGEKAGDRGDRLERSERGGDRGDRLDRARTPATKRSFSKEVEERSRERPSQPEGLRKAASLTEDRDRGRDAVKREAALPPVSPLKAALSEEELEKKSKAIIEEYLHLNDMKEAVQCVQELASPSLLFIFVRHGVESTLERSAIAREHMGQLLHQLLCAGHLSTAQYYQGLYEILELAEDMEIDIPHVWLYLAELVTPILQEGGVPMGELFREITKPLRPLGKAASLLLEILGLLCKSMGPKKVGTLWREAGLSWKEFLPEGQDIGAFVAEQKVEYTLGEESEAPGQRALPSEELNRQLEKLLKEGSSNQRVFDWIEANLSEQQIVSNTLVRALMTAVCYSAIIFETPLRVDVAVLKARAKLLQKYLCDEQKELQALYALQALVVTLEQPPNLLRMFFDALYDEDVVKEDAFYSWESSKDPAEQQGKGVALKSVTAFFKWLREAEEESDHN
RanGTP-Imp inh: disruptors of Ran-importin-beta complex formation – biochemical, FRET, CFP-Ran, YFP-importin-beta, homogeneous, primary screen. cell-free CFP-Ran/YFP-importin-beta FRET ratio. inhibition, % (no concentration beside the values). AID 2216. 300,000 compounds, 1.1% hits;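 active means more than half of the replicate wells show a fall in the fluorescence ratio signal beyond about 16%, limit read from the data, passing the limit was not always enough; inconclusive means exactly half of the replicate wells pass the set limit; inactive means fewer than half of replicates pass the limit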
PERK inhibitor: blocks human PERK kinase. AID 1416. 220,000 compounds, 0.17% hits. CHO PERK-DD fusion, SEAP luminescence translation reporter. inhibition, % at 5.6 µM. Q9NZJ5;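 active means inhibition above the mean inhibition of all tested compounds plus 3 SD, set separately per screening campaign, cut at about 2.9% in these data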;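 further: PERK kinase domain activated by AP20187 dimerizer at 100 nM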
RUNX1 CBFb TR: disrupts human RUNX1 Runt domain binding to CBFb. shares compounds with Runt-CBFb FRET. TR-FRET RUNX1 Runt domain-CBFb binding. inhibition, % at 20 µM. 480 compounds, 20% hits; in the data active means inhibition above about 40%
Large screens that a line does not name were inactive (follow-up assays come after a bar, where shown).

Oc1ccc(N=Cc2ccc(-c3cccs3)s2)cc1	Runt-CBFb FRET 69, RanGTP-Imp inh 28 (no result: Runt-SMMHC FRET) | RUNX1 CBFb TR 50
FC(F)Oc1ccc(-c2csc(NNC3=NCCCCC3)n2)cc1	Runt-CBFb FRET 55 | RUNX1 CBFb TR inactive
NS(=O)(=O)c1ccc(NC(=S)N2CCN(c3cccc(Cl)c3)CC2)cc1	Runt-CBFb FRET 52 | RUNX1 CBFb TR 58
CN1CCc2c(sc3ncn4nc(-c5ccccc5O)nc4c23)C1	Runt-SMMHC FRET 125, Runt-CBFb FRET 57 (no result: eIF4E-4G inh, RanGTP-Imp inh) | RUNX1 CBFb TR inactive
COc1ccc(-c2nc(=S)[nH][nH]2)cc1OC	Runt-CBFb FRET 51.4 | RUNX1 CBFb TR inactive
S=c1[nH]c(-c2ccc(Cl)cc2)cs1	Runt-CBFb FRET 50.4 | RUNX1 CBFb TR inactive
CN1CCOCCOCCOCCN(C)C1=S	none
O=C(CSc1nc2ccccc2s1)Nc1cc(C(=O)O)cc(C(=O)O)c1	Runt-CBFb FRET 55.2 | RUNX1 CBFb TR inactive
CCOc1cc(CN2CCCC(N3CCN(c4ccc(F)cc4)CC3)C2)ccc1OC (stereo not drawn)	none (no result: Runt-SMMHC FRET, Hck Nef HTS, Runt-CBFb FRET, eIF4E-4G inh, PERK inhibitor)
O=C(NCc1ccco1)c1cccnc1Cl	none
CCc1ccc(N2C(=O)C(Cl)=C(N3CCOCC3)C2=O)cc1	Runt-CBFb FRET 68.5 | RUNX1 CBFb TR inactive
COC(=O)c1[nH]c2cccc(OC)c2c1NC(=O)CCN1CC(C)CC(C)C1 (stereo not drawn)	none
O=c1[nH]c2ccccc2c(O)c1O	Runt-SMMHC FRET 57, Runt-CBFb FRET 59 | RUNX1 CBFb TR inactive
COc1ccc(-[n+]2c(C)cc(/C=C3\Sc4ccccc4N3C)cc2C)cc1	RanGTP-Imp inh inconclusive
Cc1ccccc1N=Cc1cc2c(cc1O)OC(N)=C(C#N)C2c1ccccc1 (stereo not drawn)	Runt-SMMHC FRET 109, Runt-CBFb FRET 71, RanGTP-Imp inh 30 | RUNX1 CBFb TR inactive
CCCn1nc(NC(=O)c2cccs2)c2cc3cccc(C)c3nc21	Runt-SMMHC FRET 85.1, Runt-CBFb FRET 63.6, RanGTP-Imp inh 94.9 | RUNX1 CBFb TR inactive
COc1ccc(C(=O)Oc2ccc3ccc(=O)oc3c2)cc1	none (no result: Runt-SMMHC FRET, Hck Nef HTS, Runt-CBFb FRET, eIF4E-4G inh, PERK inhibitor)
O=C(Oc1ccc2c3c(c(=O)oc2c1)CCCC3)c1cccs1	none
O=C(c1cc(Cl)ccc1OCc1ccccc1)N1CCOCC1	none (no result: Runt-SMMHC FRET, Hck Nef HTS, Runt-CBFb FRET, eIF4E-4G inh, PERK inhibitor)
CCC(OC(=O)CNS(=O)(=O)c1ccccc1)C(=O)c1ccccc1 (stereo not drawn)	none (no result: Runt-SMMHC FRET, Hck Nef HTS, Runt-CBFb FRET, eIF4E-4G inh, PERK inhibitor)
CC(C)(C)S(=O)(=O)c1cnc2c(S(=O)(=O)c3ccccc3)cnn2c1N	none
C=CCn1c(N)c(C(=O)OC(C)(C)C)c2nc3ccccc3nc21	Runt-SMMHC FRET 95, Runt-CBFb FRET 70, RanGTP-Imp inh 29 (no result: eIF4E-4G inh) | RUNX1 CBFb TR inactive
O=C1CCNc2ccc(-c3ccccc3)cc21	Runt-CBFb FRET 60.4 | RUNX1 CBFb TR 42.5
Cc1ccccc1C(=O)NC(CC(C)C)C(=O)Nc1cccc(S(=O)(=O)N(C)C)c1 (stereo not drawn)	none
O=C1C=CC(=O)N1N(c1ccccc1)c1ccccc1	Runt-CBFb FRET 71.7 (no result: Runt-SMMHC FRET) | RUNX1 CBFb TR inactive
Cc1cc(N=NC(=O)c2ccccc2O)c2ccccc2c1O	none (no result: RanGTP-Imp inh)
CC(=O)Nc1ccc(S(=O)(=O)Nc2nc3cc4c(cc3nc2Cl)OCCO4)cc1	Runt-SMMHC FRET 75.4, Hck Nef HTS 89.1, Runt-CBFb FRET 51.0 | RUNX1 CBFb TR inactive
COc1cc(OC)c(-c2nc3c[n+](CC(=O)c4ccccc4)ccc3n2C)cc1OC	none
COc1cc(-c2nc3ccccc3s2)ccc1O	Runt-SMMHC FRET 154.3, Hck Nef HTS 154.6, Runt-CBFb FRET 78.7 | RUNX1 CBFb TR inactive
Cc1cc(N2CCOCC2)c2c(N)c(C)cc(C)c2n1	Runt-CBFb FRET 62.4 (no result: RanGTP-Imp inh) | RUNX1 CBFb TR inactive
CCOC(=O)Cc1csc(NC(=O)CSc2cc(Cl)ccc2Cl)n1	none
CCc1noc(C)c1C(=O)NNC(=O)COc1ccc(Br)cc1	none (no result: Runt-SMMHC FRET, Hck Nef HTS, Runt-CBFb FRET, eIF4E-4G inh, PERK inhibitor)
O=C(Cn1c(=O)oc2ccccc21)Nc1n[nH]c(=S)s1	Runt-CBFb FRET 54 | RUNX1 CBFb TR 63
NS(=O)(=O)c1ccc(NC(=S)N2CCN(c3ccccc3Cl)CC2)cc1	none
CC1CN(CC(=O)Nc2cc(S(=O)(=O)N3CCCC3)ccc2Cl)CC(C)O1 (stereo not drawn)	none
CCc1ccccc1N1CSC2=C(C#N)C(c3ccccc3F)CC(=O)N2C1 (stereo not drawn)	Runt-SMMHC FRET 91.9, Runt-CBFb FRET 59.8, RanGTP-Imp inh inconclusive | RUNX1 CBFb TR inactive
Cc1ccc(C)n1-c1ccc(C#N)cn1	none
CCOc1cc(-c2nc3ccccc3s2)ccc1O	Runt-SMMHC FRET 116.7, Hck Nef HTS active, Runt-CBFb FRET 54.9 | RUNX1 CBFb TR inactive
CCc1ccc2[nH]c3nc(C)cc(C)c3c(=O)c2c1	Runt-SMMHC FRET 83, Runt-CBFb FRET 58 | RUNX1 CBFb TR inactive
CC(C)[C@@H]1NC(=O)c2cc([N+](=O)[O-])cc(I)c2NCC[C@@H](C(N)=O)NC(=O)[C@H](CO)NC1=O	none (no result: RanGTP-Imp inh)
O=C(NC(=S)NCCCN1CCOCC1)c1ccc(Br)cc1	none
N#Cc1c(N)n(-c2cccc(O)c2)c2nc3ccccc3nc12	Runt-SMMHC FRET 101.5, Hck Nef HTS 72.4, Runt-CBFb FRET 72.8, RanGTP-Imp inh 26.5 | RUNX1 CBFb TR inactive
COCCNC(=O)c1c(N)n(-c2cccc(C)c2)c2nc3ccccc3nc12	Runt-SMMHC FRET 78.8, Hck Nef HTS 60.0, Runt-CBFb FRET 60.4, RanGTP-Imp inh 97.4 | RUNX1 CBFb TR inactive
CCC(=O)/C=C1/Sc2ccccc2N1CC	Runt-CBFb FRET 54.7 | RUNX1 CBFb TR inactive
COc1ccc(S(=O)(=O)NCCc2cn3nc(C)c(C)nc3n2)cc1C	none (no result: Runt-SMMHC FRET, Hck Nef HTS, Runt-CBFb FRET, eIF4E-4G inh, PERK inhibitor)
O=S(=O)(Nc1ccc(-c2nc3cccnc3s2)cc1)c1ccc(Cl)s1	Runt-CBFb FRET 68, RanGTP-Imp inh inconclusive (no result: Runt-SMMHC FRET) | RUNX1 CBFb TR inactive
COc1ccc(N2C(=O)C(Cl)=C(Oc3cccc(OC)c3)C2=O)cc1	Runt-CBFb FRET 57.4 (no result: RanGTP-Imp inh) | RUNX1 CBFb TR 43.3
O=C(NC12CC3CC(CC(C3)C1)C2)c1ccc([N+](=O)[O-])cc1	none (no result: Runt-SMMHC FRET, Hck Nef HTS, Runt-CBFb FRET, eIF4E-4G inh, PERK inhibitor)
COc1ccccc1NS(=O)(=O)c1cc(NC(=O)c2ccncc2)ccc1N1CCCC1	none
CCCC(C(=O)NCC1CCCO1)N(Cc1ccco1)C(=O)CNS(=O)(=O)c1ccccc1 (stereo not drawn)	none
Cc1ccc2nc(-c3ccc(NC(=O)C4CCCO4)cc3)[nH]c2c1 (stereo not drawn)	none
CC(C)COC(=O)C(C#N)c1nc2ccccc2nc1N1CCN(Cc2ccccc2)CC1 (stereo not drawn)	RanGTP-Imp inh inconclusive
CCN(CC)S(=O)(=O)c1ccc(OC)c(NS(=O)(=O)c2ccc(F)cc2)c1	Runt-CBFb FRET 50 | RUNX1 CBFb TR inactive
O=C(/C=C/c1cn(CC(O)CN2CCCCC2)c2ccccc12)c1ccccc1 (stereo not drawn)	none

Screens from PubChem BioAssay.
